Test results published in ChEMBL document CHEMBL2407084, “Novel imino sugar α-glucosidase inhibitors as antiviral compounds” (Bioorg Med Chem, 2013).
The source made the active and inactive calls. No cut-off for these calls is given here.

Key:
MDBK [1] = assay: Inhibition of endoplasmic reticulum alpha-glucosidase 1 in MDBK cells assessed as accumulation of triglucosylated Man5GlcNAc1 after 24 hrs by NP-HPLC analysis relative to Man4GlcNAc1 level; format: cell-based; conditions: Bos taurus
How it was run: (§1)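 Uninfected MDBK cells (1 10^6/well) were grown with a range of imino sugar concentrations for 24 h at 37 °C. Free oligosaccharides were extracted, labelled with 2-anthranilic acid, and purified on amide and ConA-Sepharose columns. They were separated by NP-HPLC. Peak areas of tri-glucosylated (glucosidase I) or mono-glucosylated (glucosidase II) Man5GlcNAc1 were expressed relative to Man4GlcNAc1. Mean and SD.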

[2] = tested on: Bovine viral diarrhea virus 1; assay: Antiviral activity against Bovine viral diarrhea virus infected in MDBK cells assessed as reduction in viral infectivity at 50 uM treated for 24 hrs followed by compound washout followed by serially diluted compound treatment measured after 24 hrs by fluorescence microscopic analysis; format: functional, organism-based
How it was run: (§2)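 Supernatant from BVDV-infected MDBK cells (MOI 1, 24 h with compound) was clarified, and fivefold serial dilutions infected naive MDBK cells for 24 h. Cells were fixed in 4% paraformaldehyde, blocked in milk, permeabilised with Triton X-100, and probed with MAb103/105 against NS2/3 then FITC anti-mouse. DAPI counterstain. Foci counted by fluorescence microscopy to give FFU/ml relative to untreated control; three experiments, mean and SD.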

[3] = tested on: Bovine viral diarrhea virus 1; assay: Antiviral activity against Bovine viral diarrhea virus infected in MDBK cells assessed as reduction in viral RNA level at 10 uM after 24 hrs by RT-PCR analysis; format: functional, organism-based
How it was run: (§3)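 MDBK cells (1.75 10^6/well) infected with BVDV at MOI 1, then incubated with imino sugar for 24 h. Medium was clarified by centrifugation and viral RNA purified, then DNase-treated. SYBR green real-time RT-PCR used primers amplifying a 334-bp NS2 segment, 35 cycles. Copies were calibrated against a standard curve of serially diluted BVDV stock.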

MDBK [4] = assay: Inhibition of endoplasmic reticulum alpha-glucosidase 2 in MDBK cells assessed as accumulation of monoglucosylated Man5GlcNAc1 after 24 hrs by NP-HPLC analysis; format: cell-based; conditions: Bos taurus; how it was run: as §1
MDBK [5] = assay: Inhibition of endoplasmic reticulum alpha-glucosidase 1 in MDBK cells assessed as accumulation of triglucosylated Man5GlcNAc1 after 24 hrs by NP-HPLC analysis; format: cell-based; conditions: Bos taurus; how it was run: as §1
[6] = tested on: Bovine viral diarrhea virus 1; assay: Antiviral activity against Bovine viral diarrhea virus infected in MDBK cells assessed as reduction in viral RNA level at 50 uM after 24 hrs by RT-PCR analysis; format: functional, organism-based; how it was run: as §3
[7] = Cytotoxicity against MDBK cells after 72 hrs by MTS assay; format: cell-based, Bos taurus; conditions: cattle
How it was run: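 MDBK cells (5 10^3/well) were plated for 24 h, then given fresh medium with a range of imino sugar concentrations for 72 h. MTS–phenazine methosulfate (20:1) was added for 1 h and absorbance read at 490 nm. Triplicates. CC50 is the concentration giving A490 at 50% of untreated controls.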

MDBK [8] = assay: Inhibition of endoplasmic reticulum alpha-glucosidase 2 in MDBK cells assessed as accumulation of monoglucosylated Man5GlcNAc1 after 24 hrs by NP-HPLC analysis relative to Man4GlcNAc1 level; format: cell-based; conditions: Bos taurus; how it was run: as §1
[9] = tested on: Bovine viral diarrhea virus 1; assay: Antiviral activity against Bovine viral diarrhea virus infected in MDBK cells assessed as reduction in viral infectivity at 10 uM treated for 24 hrs followed by compound washout followed by serially diluted compound treatment measured after 24 hrs by fluorescence microscopic analysis; format: functional, organism-based; how it was run: as §2
MDBK [10] = assay: Inhibition of BVDV endoplasmic reticulum alpha-glucosidase 1 infected in MDBK cells assessed as increase in E2 protein glucosylation at 100 uM after 24 hrs by Western blotting analysis; format: cell-based; conditions: Bovine viral diarrhea virus 1
MDBK [11] = assay: Inhibition of BVDV endoplasmic reticulum alpha-glucosidase 2 infected in MDBK cells assessed as increase in E2 protein glucosylation at 100 uM after 24 hrs by Western blotting analysis; format: cell-based; conditions: Bovine viral diarrhea virus 1

Row | SMILES | fold change (FC) (MDBK [1]) | Activity [2] | Activity [3] | Concentration giving inhibition (MDBK [4]) [µM] | INH (MDBK [5]) [µM] | Activity [6] | CC50 at 72 h [7] [µM] | fold change (FC) (MDBK [8]) | Activity [9] | inhibition (MDBK [4]) | inhibition (MDBK [5]) | glucosidase I inhibition (active/not active) (MDBK [10]) | activity call (active / not active) (MDBK [11])
1 | OC[C@@H]1[C@@H](O)[C@H](O)[C@@H](O)CN1CCCCc1cn(CC23CC4CC(CC(C4)C2)C3)nn1 | 1.44 | Active | inactive | 50 | 100 | Active | > 250 | 5.2 |  |  |  |  | 
2 | OC[C@@H]1[C@H](O)[C@H](O)[C@@H](O)CN1CCCCn1cc(COCC23CC4CC(CC(C4)C2)C3)nn1 |  | Active |  |  |  |  | > 250 |  | Active | inactive | inactive | inactive | inactive
3 | OC[C@@H]1[C@@H](O)[C@H](O)[C@@H](O)CN1CCc1cn(CC23CC4CC(CC(C4)C2)C3)nn1 | 0.82 | Active | inactive | 100 | 100 | Active | > 250 | 5.1 |  |  |  |  | 
4 | OC[C@@H]1[C@@H](O)[C@H](O)[C@@H](O)CN1Cc1cn(CC23CC4CC(CC(C4)C2)C3)nn1 | 0.54 | Active | inactive | 100 | 100 |  | > 250 | 3 |  |  |  |  | 
5 | OC[C@@H]1[C@@H](O)[C@H](O)[C@@H](O)CN1CCCCCCn1cc(COCC23CC4CC(CC(C4)C2)C3)nn1 | 11.4 |  |  | 10 | 100 |  | 205 | 8.3 | Active |  |  | Active | Active
6 | OC[C@@H]1[C@@H](O)[C@H](O)[C@@H](O)CN1CCCCCCCCCCn1cc(COCC23CC4CC(CC(C4)C2)C3)nn1 | 0.26 |  | Active | 5 | 10 |  | 29.2 | 5.8 | Active |  |  | inactive | inactive
7 | OC[C@@H]1[C@@H](O)[C@H](O)[C@@H](O)CN1CCCCn1cc(COCC23CC4CC(CC(C4)C2)C3)nn1 | 1.52 |  | Active | 100 | 100 |  | > 250 | 6 | Active |  |  | inactive | inactive
8 | OC[C@@H]1[C@@H](O)[C@H](O)[C@@H](O)CN1CCCCCCCCn1cc(COCC23CC4CC(CC(C4)C2)C3)nn1 | 2 |  | Active | 10 | 25 |  | 51.7 | 5.4 | Active |  |  |  | 
